Published values from different studies.
Lines come from different studies, so protocols differ.
Target: MAP kinase-interacting serine/threonine-protein kinase 1 (MKNK1, Homo sapiens, UniProt Q9BUB5)

COc1cc(Nc2cnc(C#N)c(O[C@H](C)CN(C)C)n2)ncc1-c1cnn(C)c1 — remaining activity (enzyme activity; inhibitor; radiometric; 10 µM): 90%
Cc1ccc(C(=O)Nc2ccc(CN3CCN(C)CC3)c(C(F)(F)F)c2)cc1C#Cc1cnc2cccnn12 — remaining activity (enzyme activity; inhibitor; 23.5 nM): 98%
FC(F)c1nc2ccccc2n1-c1nc(N2CCOCC2)nc(N2CCOCC2)n1 — remaining activity (enzyme activity; inhibitor; 10 µM): 96%
CCS(=O)(=O)c1cc2cc(C[C@](O)(CC(C)(C)c3ccc(F)cc3C(N)=O)C(F)(F)F)[nH]c2cn1 — remaining binding (cell-free assay; competition with immobilised ligand; 1 µM): 97%
Nc1ncnc2n[nH]c(Nc3ccc(F)cc3)c12 — remaining signal (cell-free assay; 0.5 µM): 75.2%
COc1cc2ncnc(Nc3ccc(Oc4ccccc4)cc3C)c2cc1OC — inhibition (enzyme activity; inhibitor; 1 µM): 2%
CNCc1ccccc1-c1csc([C@H](C)Nc2nc(C)nc3cc(OC)c(OC)cc23)c1 — remaining binding (cell-free assay; competition with immobilised ligand; 1 µM): 91%
Nc1nc(NC2CCCCC2)sc1C(=O)c1ccccc1 — remaining activity (enzyme activity; inhibitor; 10 µM): 105%
O=C(CSc1nc2nccnc2c(=O)n1CCc1ccccc1)Nc1nccs1 — inhibition (enzyme activity; inhibitor; 10 µM): 1%
CNC(=O)c1cc(Oc2ccc(NC(=O)Nc3ccc(Cl)c(C(F)(F)F)c3)cc2)ccn1 — remaining signal (cell-free assay; 0.5 µM): 75.1%
CCC(=O)N[C@@H]1CC[C@H](C(=O)N(C)c2ccc(-c3nc4ccccc4o3)cc2)C1 — remaining binding (cell-free assay; competition with immobilised ligand; 1 µM): 95%
FC(F)(F)Oc1cccc(-c2cnc3ccc(-c4ccncc4)nn23)c1 — activity vs control (enzyme activity; inhibitor; radiometric; 5 µM): 72%
O=C(Nc1cnn(-c2csc(C(=O)NC3COC3)c2)c1)Nc1c(F)cccc1Cl — remaining activity (enzyme activity; inhibitor; 5 µM): 103%
CN(c1ncccc1CNc1nc(Nc2ccc3c(c2)CC(=O)N3)ncc1C(F)(F)F)S(C)(=O)=O — inhibition (enzyme activity; inhibitor; 1 µM): 3.8%
O=C1NC(=O)c2cc(Nc3ccc(F)cc3)c(Nc3ccc(F)cc3)cc21 — remaining signal (cell-free assay; 0.5 µM): 103%
O=C(Nc1ccc(Oc2ccc(F)cc2)cc1)N1CCc2ncccc2[C@H]1c1ccc(F)cc1 — remaining binding (cell-free assay; competition with immobilised ligand; 1 µM): 95%
Cc1sc(C(=O)NC2COC2)cc1-n1cc(NC(=O)Nc2c(F)cccc2Cl)cn1 — remaining activity (enzyme activity; inhibitor; 10 µM): 94.2%
Cn1nc(C(=O)NCc2ccc(C(=O)O)cc2)cc1-c1ccc2[nH]ccc2c1 — remaining binding (cell-free assay; competition with immobilised ligand; 0.1 µM): 100%
CC/C(=N\NC(=O)NCc1cccc(O)c1)c1ccc(O)c(C)c1O — inhibition (enzyme activity; inhibitor; 0.1 µM): 0.4%
O=C(O)[C@H]1[C@H](Cn2nnc3ccccc3c2=O)CC[C@@H]1C(=O)c1ccc(OCCC2CCOCC2)cc1 — remaining binding (cell-free assay; competition with immobilised ligand; 1 µM): 96%
COc1cc(Nc2c(C#N)cnc3cc(OCCCN4CCN(C)CC4)c(OC)cc23)c(Cl)cc1Cl — remaining signal (cell-free assay; 0.5 µM): 96.9%
Cc1nccc(COC(=O)N2C[C@@H]3[C@@H](CNC(=O)c4ccc5[nH]nnc5c4)[C@@H]3C2)n1 — remaining binding (cell-free assay; competition with immobilised ligand; 1 µM): 91%
CC(C)(C)c1nc(-c2cccc(NS(=O)(=O)c3c(F)cccc3F)c2F)c(-c2ccnc(N)n2)s1 — remaining activity (enzyme activity; inhibitor; radiometric; 1 µM): 128%
